Measurements from ChEMBL document CHEMBL3792374, “Discovery of a ring-opened derivative of 3-n-butylphthalide bearing NO/H2S-donating moieties as a potential anti-ischemic stroke agent” (Eur J Med Chem, 2016).

Columns and labels:
[1] = Antiplatelet activity in rabbit platelet-rich plasma assessed as inhibition of ADP-induced platelet aggregation at 0.1 mM preincubated for 5 mins followed by addition of ADP measured within 5 mins by Borns turbidimetric method; type: functional; settings: Oryctolagus cuniculus
Method in brief: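 Rabbit carotid blood was citrated (3.8%, 9:1). PRP was obtained at 500 g for 10 min and PPP at 3000 g for 10 min. PRP was preincubated in duplicate for 5 min at 37 °C with 0.1 mM compound, plus carboxy-PTIO or BSS where indicated. ADP was then added and maximal light transmission recorded within 5 min, within 3 h of blood collection. Inhibition % was calculated versus control. Mean ± SD of three independent experiments.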

[2] = Induction of nitric oxide release in potassium phosphate buffer at pH 7.4 at 0.1 mM after 30 mins by Griess assay; type: physicochemical; settings: pH 7.4, 0.5 h, 100 µM
Method in brief: (§1)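 Compound (0.1 mM) in PBS pH 7.4 containing 2% DMSO and 5.0 mM L-cysteine was held at 37 °C for 15–300 min. Samples were taken every 15 min up to 120 min, then every 30 min. Each sample was reacted with Griess reagent for 10 min at 37 °C and absorbance read at 540 nm. Nitrite was quantified from a nitrite standard curve. Means reported; intra-group variation <10%.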

[3] = Induction of nitric oxide release in potassium phosphate buffer at pH 7.4 at 0.1 mM after 45 mins by Griess assay; type: physicochemical; settings: pH 7.4, 0.75 h, 100 µM; method in brief: as §1
[4] = Induction of nitric oxide release in potassium phosphate buffer at pH 7.4 at 0.1 mM after 60 mins by Griess assay; type: physicochemical; settings: pH 7.4, 1 h, 100 µM; method in brief: as §1
[5] = Induction of nitric oxide release in potassium phosphate buffer at pH 7.4 at 0.1 mM after 75 mins by Griess assay; type: physicochemical; settings: pH 7.4, 1.25 h, 100 µM; method in brief: as §1
[6] = Induction of nitric oxide release in potassium phosphate buffer at pH 7.4 at 0.1 mM after 90 mins by Griess assay; type: physicochemical; settings: pH 7.4, 1.5 h, 100 µM; method in brief: as §1
[7] = Induction of nitric oxide release in potassium phosphate buffer at pH 7.4 at 0.1 mM after 105 mins by Griess assay; type: physicochemical; settings: pH 7.4, 1.75 h, 100 µM; method in brief: as §1
[8] = Induction of nitric oxide release in potassium phosphate buffer at pH 7.4 at 0.1 mM after 120 mins by Griess assay; type: physicochemical; settings: pH 7.4, 2 h, 100 µM; method in brief: as §1
[9] = Induction of nitric oxide release in potassium phosphate buffer at pH 7.4 at 0.1 mM after 150 mins by Griess assay; type: physicochemical; settings: pH 7.4, 2.5 h, 100 µM; method in brief: as §1
[10] = Induction of nitric oxide release in potassium phosphate buffer at pH 7.4 at 0.1 mM after 180 mins by Griess assay; type: physicochemical; settings: pH 7.4, 3 h, 100 µM; method in brief: as §1
[11] = Induction of nitric oxide release in potassium phosphate buffer at pH 7.4 at 0.1 mM after 240 mins by Griess assay; type: physicochemical; settings: pH 7.4, 4 h, 100 µM; method in brief: as §1
[12] = Induction of nitric oxide release in potassium phosphate buffer at pH 7.4 at 0.1 mM after 300 mins by Griess assay; type: physicochemical; settings: pH 7.4, 5 h, 100 µM; method in brief: as §1
[13] = test system: Liver; assay: Induction of hydrogen sulfide release in rat liver homogenate at 100 uM after 30 mins by microplate reader method (reference value: 1.03 to 1.21%); type: functional, tissue-based
Method in brief: (§2)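 Compound was incubated at 37 °C for 0–90 min with fresh rat liver homogenate. The reaction was stopped with 1% zinc acetate and 10% trichloroacetic acid. N,N-dimethyl-p-phenylenediamine sulfate in 7.2 M HCl and FeCl3 in 1.2 M HCl were added, and absorbance was read at 670 nm after 10 min. Values were calculated against an NaHS standard curve as cumulative % conversion to H2S, n = 6.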

[14] = test system: Liver; assay: Induction of hydrogen sulfide release in rat liver homogenate at 100 uM after 60 mins by microplate reader method (reference value: 1.03 to 1.21%); type: functional, tissue-based; method in brief: as §2
[15] = test system: Liver; assay: Induction of hydrogen sulfide release in rat liver homogenate at 100 uM after 90 mins by microplate reader method (reference value: 1.03 to 1.21%); type: functional, tissue-based; method in brief: as §2
[16] = Antiplatelet activity in rabbit platelet-rich plasma assessed as inhibition of ADP-induced platelet aggregation preincubated for 5 mins followed by addition of ADP measured within 5 mins by Borns turbidimetric method; type: functional; settings: Oryctolagus cuniculus
Method in brief: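 Platelet-rich plasma from citrated rabbit carotid blood was preincubated in duplicate at 37 °C for 5 min with compound at 0.1, 0.2, 0.4, 0.8 or 1.6 mM. ADP-induced aggregation was then recorded turbidimetrically, as maximal light transmission within 5 min. Inhibition was calculated versus vehicle control, and IC50 values were derived. Mean ± SD, n = 6, ANOVA/Tukey.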

[17] = Induction of nitric oxide release in potassium phosphate buffer at pH 7.4 at 0.1 mM after 15 mins by Griess assay; type: physicochemical; settings: pH 7.4, 0.25 h, 100 µM; method in brief: as §1
[18] = test system: Liver; assay: Induction of hydrogen sulfide release in rat liver homogenate at 100 uM after 15 mins by microplate reader method (reference value: 1.03 to 1.21%); type: functional, tissue-based; method in brief: as §2

SMILES: CCCCC(OC(=O)CN1CCN(CCCCOc2ccc(-c3cc(=S)ss3)cc2)CC1)c1ccccc1C(=O)Oc1ccc(/C=C/C(=O)OCCO[N+](=O)[O-])cc1OC (racemic)
- inhibition at 100 µM [1]: 19.7%

SMILES: CCCCC(OC(=O)CN1CCN(CCOc2ccc(-c3cc(=S)ss3)cc2)CC1)c1ccccc1C(=O)Oc1ccc(/C=C/C(=O)OCCO[N+](=O)[O-])cc1OC (racemic)
- inhibition at 100 µM [1]: 19.7%

SMILES: CCCCC(OC(=O)CN1CCN(CCCCCOc2ccccc2)CC1)c1ccccc1C(=O)Oc1ccc(/C=C/C(=O)OCCO[N+](=O)[O-])cc1OC (racemic)
- inhibition at 100 µM [1]: 19.8%

SMILES: S=c1cc(-c2ccc(OCCCCCN3CCNCC3)cc2)ss1
- inhibition at 100 µM [1]: 16.8%

SMILES: CCCCC(OC(=O)CN1CCN(CCCCCOc2ccc(-c3cc(=S)ss3)cc2)CC1)c1ccccc1C(=O)Oc1ccc(/C=C/C(=O)OCCCCO[N+](=O)[O-])cc1OC (racemic)
- inhibition at 100 µM [1]: 19.7%

SMILES: CCCCC(OC(=O)CN1CCN(CCCCCCOc2ccc(-c3cc(=S)ss3)cc2)CC1)c1ccccc1C(=O)Oc1ccc(/C=C/C(=O)OCCCCCCO[N+](=O)[O-])cc1OC (racemic)
- Activity [2]: 5.45 µM
- Activity [3]: 6.09 µM
- Activity [4]: 7.88 µM
- Activity [5]: 8.28 µM
- Activity [6]: 9.11 µM
- Activity [7]: 9.58 µM
- Activity [8]: 10.01 µM
- Activity [9]: 10.12 µM
- Activity [10]: 10.14 µM
- Activity [11]: 10.18 µM
- Activity [12]: 10.22 µM
- Activity [13]: 2.83%
- Activity [14]: 3.3%
- Activity [15]: 3.32%
- inhibition at 100 µM [1]: 19.7%
- IC50 [16]: 190 µM
- Activity [17]: 3.01 µM
- Activity [18]: 2.53%

SMILES: CCCCC(OC(=O)CN1CCN(CCCCCOc2ccc(-c3cc(=S)ss3)cc2)CC1)c1ccccc1C(=O)Oc1ccc(/C=C/C(=O)OC)cc1OC (racemic)
- inhibition at 100 µM [1]: 27.8%

SMILES: CCCCC(OC(=O)CN1CCN(CCCOc2ccc(-c3cc(=S)ss3)cc2)CC1)c1ccccc1C(=O)Oc1ccc(/C=C/C(=O)OCCO[N+](=O)[O-])cc1OC (racemic)
- inhibition at 100 µM [1]: 19.7%

SMILES: CCCCC(OC(=O)CN1CCN(CCOc2ccc(-c3cc(=S)ss3)cc2)CC1)c1ccccc1C(=O)Oc1ccc(/C=C/C(=O)OCCCCCCO[N+](=O)[O-])cc1OC (racemic)
- Activity [2]: 4.21 µM
- Activity [3]: 5.98 µM
- Activity [4]: 6.58 µM
- Activity [5]: 7.84 µM
- Activity [6]: 8.14 µM
- Activity [7]: 8.64 µM
- Activity [8]: 8.76 µM
- Activity [9]: 9.25 µM
- Activity [10]: 9.29 µM
- Activity [11]: 9.44 µM
- Activity [12]: 9.57 µM
- Activity [13]: 2.83%
- Activity [14]: 3.74%
- Activity [15]: 3.82%
- inhibition at 100 µM [1]: 19.7%
- IC50 [16]: 210 µM
- Activity [17]: 2.37 µM
- Activity [18]: 2.62%

SMILES: CCCCC(OC(=O)CCl)c1ccccc1C(=O)Oc1ccc(/C=C/C(=O)OCCO[N+](=O)[O-])cc1OC (racemic)
- inhibition at 100 µM [1]: 18%

SMILES: CCCCC(OC(=O)CN1CCN(CCCOc2ccc(-c3cc(=S)ss3)cc2)CC1)c1ccccc1C(=O)Oc1ccc(/C=C/C(=O)OCCCCO[N+](=O)[O-])cc1OC (racemic)
- Activity [2]: 1.27 µM
- Activity [3]: 1.89 µM
- Activity [4]: 2.22 µM
- Activity [5]: 2.36 µM
- Activity [6]: 2.56 µM
- Activity [7]: 2.98 µM
- Activity [8]: 3.18 µM
- Activity [9]: 3.25 µM
- Activity [10]: 3.23 µM
- Activity [11]: 3.32 µM
- Activity [12]: 3.32 µM
- Activity [13]: 0.83%
- Activity [14]: 1.21%
- Activity [15]: 1.23%
- inhibition at 100 µM [1]: 19.7%
- IC50 [16]: 430 µM
- Activity [17]: 0.91 µM
- Activity [18]: 0.65%

SMILES: CCCCC(OC(=O)CN1CCN(CCCCOc2ccc(-c3cc(=S)ss3)cc2)CC1)c1ccccc1C(=O)Oc1ccc(/C=C/C(=O)OCCCCO[N+](=O)[O-])cc1OC (racemic)
- Activity [2]: 3.86 µM
- Activity [3]: 4.58 µM
- Activity [4]: 6.13 µM
- Activity [5]: 7.04 µM
- Activity [6]: 7.45 µM
- Activity [7]: 8.3 µM
- Activity [8]: 8.37 µM
- Activity [9]: 8.32 µM
- Activity [10]: 8.34 µM
- Activity [11]: 8.25 µM
- Activity [12]: 8.37 µM
- Activity [13]: 1.85%
- Activity [14]: 2.71%
- Activity [15]: 2.72%
- inhibition at 100 µM [1]: 19.7%
- IC50 [16]: 360 µM
- Activity [17]: 2.1 µM
- Activity [18]: 1.74%

SMILES: CCCCC(OC(=O)CN1CCN(CCCCCCOc2ccc(-c3cc(=S)ss3)cc2)CC1)c1ccccc1C(=O)Oc1ccc(/C=C/C(=O)OCCCCO[N+](=O)[O-])cc1OC (racemic)
- Activity [2]: 2 µM
- Activity [3]: 3.09 µM
- Activity [4]: 4 µM
- Activity [5]: 4.4 µM
- Activity [6]: 4.8 µM
- Activity [7]: 5.1 µM
- Activity [8]: 5.3 µM
- Activity [9]: 5.46 µM
- Activity [10]: 5.48 µM
- Activity [11]: 5.51 µM
- Activity [12]: 5.56 µM
- Activity [13]: 1.05%
- Activity [14]: 1.81%
- Activity [15]: 1.82%
- inhibition at 100 µM [1]: 19.7%
- IC50 [16]: 390 µM
- Activity [17]: 1.45 µM
- Activity [18]: 0.95%

SMILES: CCCCC(OC(=O)CN1CCN(CCCCCOc2ccc(-c3cc(=S)ss3)cc2)CC1)c1ccccc1C(=O)Oc1ccc(/C=C/C(=O)OCCCCCCO[N+](=O)[O-])cc1OC (racemic)
- inhibition at 100 µM [1]: 19.7%

SMILES: CCCCC(OC(=O)CN1CCN(CCCOc2ccc(-c3cc(=S)ss3)cc2)CC1)c1ccccc1C(=O)Oc1ccc(/C=C/C(=O)OCCCCCCO[N+](=O)[O-])cc1OC (racemic)
- inhibition at 100 µM [1]: 19.7%

SMILES: CCCCC(OC(=O)CN1CCN(CCOc2ccc(-c3cc(=S)ss3)cc2)CC1)c1ccccc1C(=O)Oc1ccc(/C=C/C(=O)OCCCCO[N+](=O)[O-])cc1OC (racemic)
- inhibition at 100 µM [1]: 19.7%
